ChEMBL document CHEMBL1122644, “Ring-substituted 1,2-dialkylated 1,2-bis(hydroxyphenyl)ethanes. 2. Synthesis and estrogen receptor binding affinity of 4,4'-, 5,5'-, and 6,6'-disubstituted metahexestrols” (J Med Chem, 1984)
Blank lines part the entries; values can stand above or below the molecule they belong to.

What was measured:
[1] = target: Estrogen receptor (Bos taurus) (UniProt Q9XSB5+P49884); test: Relative binding affinity for calf uterine estrogen receptor is the ratio of molar concentrations of 17-beta-estradiol and compound required to decrease amount of bound [3H]-E2 by 50% X 100.; format: protein assay
Outline: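 Calf uterine cytosol incubated with [3H]estradiol and competitor at 4 °C for 16 h. Free ligand removed with dextran-coated charcoal, then centrifuged and a supernatant aliquot counted. Six competitor concentrations chosen to span 50% competition on a semilog plot. Molar concentrations of unlabeled estradiol and test compound giving 50% reduction in binding were read from the plot.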

[2] = target: T1, Estrogen receptor (Mus musculus) (UniProt O08537+P19785); test: Estrogenic activity in mouse uterotrophic assay at 1 ug; format: functional
Outline: (§1)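 Uterotrophic test in 20-day-old immature female NMRI mice (14.5 ± 1.2 g), 10 per group. Daily s.c. injections of compound in 0.1 mL olive oil for 3 days. Uteri excised 24 h after final dose, Bouin-fixed, washed, dried and weighed to measure stimulation of uterine growth.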

[3] = target: T1, Estrogen receptor (Mus musculus); test: Anti-estrogenic activity in mouse uterotrophic assay at 100 ug; format: functional; design: unit not given here
Outline: (§2)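 Immature female NMRI mice, 20 days old (14.5 ± 1.2 g), randomized into groups of 10. Test compound in olive oil (0.1 mL) given subcutaneously daily for 3 days alongside estrone stimulation. Uteri removed 24 h after last injection, fixed in Bouin's solution, washed, dried and weighed. Readout is inhibition of estrone-stimulated uterine growth.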

[4] = target: T1, Estrogen receptor (Mus musculus); test: Estrogenic activity in mouse uterotrophic assay at 100 ug; format: functional; design: unit not given here; outline: as §1
[5] = target: T1, Estrogen receptor (Mus musculus); test: Estrogenic activity in mouse uterotrophic assay at 10 ug; format: functional; design: unit not given here; outline: as §1
[6] = target: T1, Estrogen receptor (Mus musculus); test: Estrogenic activity in mouse uterotrophic assay at 0.1 ug; format: functional; outline: as §1
[7] = target: T1, Estrogen receptor (Mus musculus); test: (§3) Anti-estrogenic activity in mouse uterotrophic assay at 1 ug; format: functional; design: unit not given here; outline: as §2
[8] = target: T1, Estrogen receptor (Mus musculus); test: Anti-estrogenic activity as inhibition of estrone-stimulated uterine growth in mice at 1 mg/kg; format: functional, organism-based; design: dose 1 mg/kg; outline: as §2
[9] = target: T1, Estrogen receptor (Mus musculus); test: Estrogenic activity in mouse uterotrophic assay at 1000 ug; format: functional; design: unit not given here; outline: as §1
[10] = target: T1, Estrogen receptor (Mus musculus); test: Anti-estrogenic activity in mouse uterotrophic assay at 10 ug; format: functional; design: unit not given here; outline: as §2
[11] = target: T1, Estrogen receptor (Mus musculus); test: Anti-estrogenic activity in mouse uterotrophic assay at 0 ug; format: functional; design: unit not given here; outline: as §2
[12] = target: T1, Estrogen receptor (Mus musculus); test: Anti-estrogenic activity as inhibition of estrone-stimulated uterine growth in mice at 10 mg/kg; format: functional, organism-based; design: dose 10 mg/kg; outline: as §2
[13] = target: T1, Estrogen receptor (Mus musculus); test: Estrogenic activity in mouse uterotrophic assay at 0 ug; format: functional; design: unit not given here; outline: as §1
[14] = target: T1, Estrogen receptor (Mus musculus); test: as §3; format: functional; outline: as §2
[15] = target: T1, Estrogen receptor (Mus musculus); test: Estrogenic activity as uterotrophic effect in mice at 800 ug dose; format: functional; outline: as §1
[16] = target: T1, Estrogen receptor (Mus musculus); test: Estrogenic activity in mouse uterotrophic assay at 80 ug; format: functional; outline: as §1
[17] = target: T1, Estrogen receptor (Mus musculus); test: Estrogenic activity in mouse uterotrophic assay at 0.8 ug; format: functional; outline: as §1
[18] = target: T1, Estrogen receptor (Mus musculus); test: Anti-estrogenic activity as inhibition of estrone-stimulated uterine growth in mice at 2.5 mg/kg; format: functional, organism-based; design: dose 2.5 mg/kg; outline: as §2
[19] = target: T1, Estrogen receptor (Mus musculus); test: Anti-estrogenic activity in mouse uterotrophic assay at 2.5 ug; format: functional; outline: as §2
[20] = target: T1, Estrogen receptor (Mus musculus); test: Anti-estrogenic activity in mouse uterotrophic assay at 500 ug; format: functional; outline: as §2
[21] = target: T1, Estrogen receptor (Mus musculus); test: Anti-estrogenic activity in mouse uterotrophic assay at 25 ug; format: functional; outline: as §2
[22] = target: T1, Estrogen receptor (Mus musculus); test: Estrogenic activity in mouse uterotrophic assay at 8 ug; format: functional; outline: as §1
[23] = target: T1, Estrogen receptor (Mus musculus); test: Anti-estrogenic activity in mouse uterotrophic assay at 50 ug; format: functional; outline: as §2
[24] = target: T1, Estrogen receptor (Mus musculus); test: Estrogenic activity in mouse uterotrophic assay at 24 ug; format: functional; outline: as §1
[25] = target: T1, Estrogen receptor (Mus musculus); test: Anti-estrogenic activity in mouse uterotrophic assay at 5 ug; format: functional; outline: as §2

T1 sequence (O08537 whole entry, looked up): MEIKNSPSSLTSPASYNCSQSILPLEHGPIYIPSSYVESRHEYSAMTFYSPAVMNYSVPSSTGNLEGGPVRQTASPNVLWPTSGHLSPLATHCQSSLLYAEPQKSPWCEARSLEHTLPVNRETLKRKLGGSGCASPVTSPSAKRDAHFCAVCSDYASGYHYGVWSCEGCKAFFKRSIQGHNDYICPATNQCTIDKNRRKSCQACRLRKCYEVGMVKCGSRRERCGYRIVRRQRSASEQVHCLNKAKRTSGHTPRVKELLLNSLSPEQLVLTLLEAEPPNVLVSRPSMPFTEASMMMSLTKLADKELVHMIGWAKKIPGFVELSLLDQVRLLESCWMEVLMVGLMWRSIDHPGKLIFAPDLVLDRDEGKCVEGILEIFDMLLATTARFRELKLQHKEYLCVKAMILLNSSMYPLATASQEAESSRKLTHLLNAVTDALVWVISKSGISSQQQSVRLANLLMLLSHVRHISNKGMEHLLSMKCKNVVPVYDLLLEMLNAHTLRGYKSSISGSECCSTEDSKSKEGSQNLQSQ
T1 sequence (P19785 whole entry, looked up): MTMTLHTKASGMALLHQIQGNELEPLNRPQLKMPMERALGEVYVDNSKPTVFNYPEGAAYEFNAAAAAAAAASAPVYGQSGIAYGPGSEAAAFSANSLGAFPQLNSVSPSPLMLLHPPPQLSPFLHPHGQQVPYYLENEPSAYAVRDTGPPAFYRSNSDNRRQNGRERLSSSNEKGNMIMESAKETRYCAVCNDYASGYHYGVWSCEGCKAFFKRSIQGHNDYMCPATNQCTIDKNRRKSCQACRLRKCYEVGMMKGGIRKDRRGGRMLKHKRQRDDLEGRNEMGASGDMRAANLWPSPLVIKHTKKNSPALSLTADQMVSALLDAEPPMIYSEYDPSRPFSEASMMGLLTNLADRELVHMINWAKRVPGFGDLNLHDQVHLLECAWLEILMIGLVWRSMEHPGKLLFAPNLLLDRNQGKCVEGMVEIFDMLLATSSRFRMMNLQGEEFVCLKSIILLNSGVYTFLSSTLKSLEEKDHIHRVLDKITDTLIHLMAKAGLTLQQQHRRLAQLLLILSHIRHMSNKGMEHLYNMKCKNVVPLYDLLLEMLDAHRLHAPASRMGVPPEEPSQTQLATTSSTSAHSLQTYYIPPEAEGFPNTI

RBA [1]: 5.6
Compound: CCC(c1ccc(O)c(N)c1)C(CC)c1ccc(O)c(N)c1 (centres undefined)

RBA [1]: 0.17
Compound: CCC(c1ccc(O)c(I)c1)C(CC)c1ccc(O)c(I)c1 (centres undefined)

RBA [1]: 0.55
Compound: CCC(c1ccc(O)c(COC)c1)C(CC)c1ccc(O)c(COC)c1 (centres undefined)

Activity [2]: 21.7
Activity [3]: 41.8
Activity [4]: 46.2
Activity [5]: 45
Activity [6]: 14.3
Activity [7]: 34.3
inhibition [8]: 24%
Activity [9]: 43.5
RBA [1]: 0.73
Activity [10]: 39.6
Activity [11]: 14.8
inhibition [12]: 3%
Activity [13]: 13.9
Compound: CCC(c1ccc(C)c(O)c1)C(CC)c1ccc(C)c(O)c1 (centres undefined)

RBA [1]: 0.25
Compound: CCC(c1ccc(O)c(Br)c1)C(CC)c1ccc(O)c(Br)c1 (centres undefined)

RBA [1]: < 0.01
Compound: CCC(c1ccc(I)c(O)c1)C(CC)c1ccc(I)c(O)c1 (centres undefined)

RBA [1]: 16
Compound: CCC(c1ccc(O)c(F)c1)C(CC)c1ccc(O)c(F)c1 (centres undefined)

RBA [1]: 0.07
Compound: CCC(c1ccc(Cl)c(O)c1)C(CC)c1ccc(Cl)c(O)c1 (centres undefined)

RBA [1]: 27
Compound: CC[C@H](c1ccc(O)cc1)[C@@H](CC)c1ccc(O)cc1

Weight (mg/g) [15]: 30.8%
Activity [16]: 30.5
Activity [17]: 11.8
inhibition [18]: 27%
Activity [19]: 29.5
Activity [20]: 30.9
Activity [21]: 28.1
Activity [22]: 14.4
Activity [23]: 28.3
RBA [1]: 10
Activity [24]: 18.5
Activity [11]: 12.5
Activity [25]: 23.5
Activity [13]: 10.7
Compound: CCC(c1cccc(O)c1)C(CC)c1cccc(O)c1 (centres undefined)

The remaining lines, values behind:

Compound: CCC(c1ccc(O)cc1C)C(CC)c1ccc(O)cc1C (centres undefined)
RBA [1]: 8.5

Compound: CCC(c1cc(O)cc(Cl)c1)C(CC)c1cc(O)cc(Cl)c1 (centres undefined)
RBA [1]: 0.03

Compound: CCC(c1cc(O)ccc1F)C(CC)c1cc(O)ccc1F (centres undefined)
Activity [2]: 15.5
Activity [3]: 41.2
Activity [4]: 39
Activity [5]: 23.2
Activity [14]: 37.8
Activity [9]: 34.6
RBA [1]: 7
Activity [10]: 38.9
Activity [11]: 13.7
Activity [13]: 13.1

Compound: CCC(c1ccc(O)cc1F)C(CC)c1ccc(O)cc1F (centres undefined)
RBA [1]: 6.5

Compound: CCC(c1ccc(O)c(CN(C)C)c1)C(CC)c1ccc(O)c(CN(C)C)c1 (centres undefined)
RBA [1]: 0.04

Compound: CCOCc1ccc(C(CC)C(CC)c2ccc(COCC)c(O)c2)cc1O (centres undefined)
RBA [1]: < 0.01

Compound: CCc1cc(C(CC)C(CC)c2ccc(O)c(CC)c2)ccc1O (centres undefined)
RBA [1]: 1.2

Compound: CCC(c1ccc(C(C)=O)c(O)c1)C(CC)c1ccc(C(C)=O)c(O)c1 (centres undefined)
RBA [1]: < 0.01

Compound: CCC(c1ccc(CO)c(O)c1)C(CC)c1ccc(CO)c(O)c1 (centres undefined)
RBA [1]: 0.03

Compound: CCC(c1ccc(O)c(CO)c1)C(CC)c1ccc(O)c(CO)c1 (centres undefined)
RBA [1]: 0.71
